Published values gathered from unrelated publications.
Each line is one published result; the experiments were not run side by side.

COc1ccnc(SCC(=O)c2ccccc2)c1C#N
EC50 (Trypanosoma brucei; parasite growth, resazurin): > 64 µM

CC(C)(C)OC(=O)N[C@H]1CCN(c2cc(C(=O)NCC(=O)O)ccc2NC(=O)c2cc(Br)c(Br)[nH]2)C1
MIC (Enterococcus faecium; microbial growth, broth dilution; ATCC35667): > 32 µg/mL

N=C(N)c1ccc(OCCCCCOc2ccc(C(=N)N)cc2)cc1
EC50 (Trypanosoma brucei; parasite growth, resazurin; 72 h): 0.005 µM

Cc1cc(C)c(C#N)c(NCC(=O)c2ccc(F)cc2)n1
EC50 (Trypanosoma brucei; parasite growth, resazurin): > 64 µM

Cc1[nH]c(C(=O)Nc2ccc(C(=O)NCC(=O)O)cc2N2CC[C@@H](N)C2)c(Cl)c1Cl.Cl
MIC (Enterococcus faecium; microbial growth, broth dilution; ATCC35667): > 32 µg/mL

Cc1cc(C)c(C#N)c(SC2COc3ccccc3C2=O)n1 (stereo not drawn)
EC50 (Trypanosoma brucei; parasite growth, resazurin): 51.2 µM

Cc1[nH]c(C(=O)Nc2ccc(C(=O)NCC(=O)O)cc2N2CC[C@@H](NC(=O)OC(C)(C)C)C2)c(Cl)c1Cl
MIC (Enterococcus faecium; microbial growth, broth dilution; ATCC35667): > 32 µg/mL

Cc1cc(C)c(C#N)c(SCC(=O)c2cccc(N)c2)n1
EC50 (Trypanosoma brucei; parasite growth, resazurin): > 64 µM

Nc1ccc(/C=C/C(=O)N2CCc3c(oc4c(-c5ccc(F)cc5)cc(-c5ccc(C(=O)N6CCC(F)(F)CC6)nn5)cc34)C2)cn1
IC50 (CFPAC-1; cell growth or viability, CCK-8; 72 h): > 20 µM

O=C(O)c1ccc2c(c1)nc(Nc1cccc(Cl)c1)c1ccncc12
IC50 (SK-MES-1; cell growth or viability, resazurin; 48 h): 6.9 µM

Nc1ccc(/C=C/C(=O)N2CCc3c(oc4c(-c5ccc(F)cc5)cc(-c5ccc(C(=O)N6C[C@@H]7[C@H](C6)C7(F)F)nn5)cc34)C2)cn1
IC50 (CFPAC-1; cell growth or viability, CCK-8; 72 h): > 20 µM

Cc1[nH]c(C(=O)Nc2ccc(C(=O)NCC(=O)O)cc2N2CCNCC2)c(Cl)c1Cl.Cl
MIC (Enterococcus faecium; microbial growth, broth dilution; ATCC35667): > 32 µg/mL

C=CC(=O)NC1CCN(c2ncc3ncnc(Nc4ccc(Oc5ccc6c(c5)ncn6C)c(C)c4)c3n2)CC1
EC50 (HCC95; cell growth or viability): 2.07 µM

Cc1cc(C)c(C#N)c(SCC(=O)c2ccccn2)n1
EC50 (Trypanosoma brucei; parasite growth, resazurin; RHODESIENSE): 18 µM

Cc1ccc(Cn2cc(C(=O)NN)c(=O)c3cc(Oc4ccccc4)ccc32)cc1
EC50 (Trypanosoma brucei; parasite growth; RHODESIENSE): 0.5 µM
